Activity calls are given as the source filed them. The rule behind the calls is not given here.
Key:
[1] = test system: Huh-7; assay: Anticancer activity against human Huh-7 cells assessed as growth inhibition at 100 microg/mL by SRB assay relative to control; assay type: functional; conditions: read-out: GI
Outline: (§1)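 Cells seeded at 3×10^3 per well and allowed to attach for 24 h. Treated with 100 µg/mL compound for 48 h, triplicate wells, with a 1% v/v DMSO vehicle control. Fixed in 20% TCA, stained with 0.4% SRB, and OD read at 570 nm. Survival fraction is treated OD/control OD.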

[2] = test system: HNO 97 cell line; assay: Induction of apoptosis in human HNO97 cells assessed as measuring fold decrease in Bcl-2 protein expression level by sandwiched immunoassay relative to control; assay type: functional
Outline: (§2)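 Sandwich ELISA on antibody-precoated wells. Sample incubated 1 h at 37 °C, then biotin-conjugated detection antibody 1 h at 37 °C, then avidin-HRP 30 min at 37 °C, with washes between steps. TMB substrate 10–20 min at 37 °C in the dark, stopped with sulphuric acid, read at 450 nm. Duplicate readings, zero-standard subtracted, quantified against a 7-point standard curve.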

[3] = test system: A-375; assay: Anticancer activity against human A-375 cells assessed as growth inhibition at 100 microg/mL by SRB assay relative to control; assay type: functional; conditions: read-out: GI; outline: as §1
[4] = test system: HNO 97 cell line; assay: Induction of cell cycle arrest in human HNO97 cells assessed as cell population at G0-G1 phase by flow cytometry (reference value: 63.31%); assay type: functional
[5] = test system: HNO 97 cell line; assay: Induction of apoptosis in human HNO97 cells assessed as measuring fold decrease in CK 18 protein expression level by sandwiched immunoassay relative to control; assay type: functional; outline: as §2
[6] = test system: HeLa; assay: Anticancer activity against human HeLa cells assessed as growth inhibition at 100 microg/mL by SRB assay relative to control; assay type: functional; conditions: read-out: GI; outline: as §1
[7] = test system: HNO 97 cell line; assay: Induction of apoptosis in human HNO97 cells assessed as measuring fold increase in caspase-3 protein expression level by sandwiched immunoassay relative to control; assay type: functional; outline: as §2
[8] = test system: MDA-MB-231; assay: Antiproliferative activity against human MDA-MB-231 cells assessed as reduction in cell growth by coomassie Brilliant Blue staining based analysis; assay type: functional
[9] = test system: FaDu; assay: Anticancer activity against human FaDu cells assessed as growth inhibition at 100 microg/mL by SRB assay relative to control; assay type: functional; conditions: read-out: GI; outline: as §1
[10] = test system: HNO 97 cell line; assay: Induction of apoptosis in human HNO97 cells assessed as measuring fold increase in p53 protein expression level by sandwiched immunoassay relative to control; assay type: functional; outline: as §2
[11] = test system: NCI-H460; assay: Anticancer activity against human NCI-H460 cells assessed as growth inhibition at 100 microg/mL by SRB assay relative to control; assay type: functional; conditions: read-out: GI; outline: as §1
[12] = test system: HNO 97 cell line; assay: Induction of cell cycle arrest in human HNO97 cells assessed as cell population at G2-M phase by flow cytometry (reference value: 2.42%); assay type: functional
[13] = test system: HNO 97 cell line; assay: Induction of cell cycle arrest in human HNO97 cells assessed as cell population at S phase by flow cytometry (reference value: 34.27%); assay type: functional
[14] = test system: HNO 97 cell line; assay: Induction of apoptosis in human HNO97 cells assessed as measuring fold increase in Bax protein expression level by sandwiched immunoassay relative to control; assay type: functional; outline: as §2
[15] = test system: MDA-MB-468; assay: Anticancer activity against human MDA-MB-468 cells assessed as growth inhibition at 100 microg/mL by SRB assay relative to control; assay type: functional; conditions: read-out: GI; outline: as §1
[16] = test system: MDA-MB-468; assay: Cytotoxicity against human MDA-MB-468 cells by SRB assay; assay type: functional, cell-based
Outline: (§3)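 Cells seeded at 3×10^3 per well and allowed to attach for 24 h. Exposed to […], 12.5, 25 and 50 µg/mL for 48 h, triplicate wells per concentration, with a 1% v/v DMSO vehicle. Fixed in 20% TCA, stained with 0.4% SRB, and OD read at 570 nm. IC50 from sigmoidal dose-response fit of survival fraction (treated/control OD).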

[17] = biological target: Poly [ADP-ribose] polymerase 1 (Homo sapiens, UniProt P09874); assay: Inhibition of human PARP-1 in MDA-MB-231 cells assessed as accumulation of cleaved PARP-1 by immunoblot analysis; assay type: cell-based
Outline: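 Drug-treated cells lysed and protein measured by BCA. Lysate (30 µg) separated by SDS-PAGE and transferred to PVDF. Probed with anti-PARP1 primary antibody (1:1000), then HRP-conjugated secondary (1:10,000), with alpha-tubulin as loading probe. Detected by ECL. Blots representative of at least three independent experiments.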

[18] = test system: A549; assay: Anticancer activity against human A549 cells assessed as growth inhibition at 100 microg/mL by SRB assay relative to control; assay type: functional; conditions: read-out: GI; outline: as §1
[19] = test system: FaDu; assay: Cytotoxicity against human FaDu cells by SRB assay; assay type: functional, cell-based; outline: as §3
[20] = test system: HNO 97 cell line; assay: Cytotoxicity against human HNO97 cells by SRB assay; assay type: functional, cell-based; outline: as §3
[21] = test system: HCT-116; assay: Anticancer activity against human HCT-116 cells assessed as growth inhibition at 100 microg/mL by SRB assay relative to control; assay type: functional; conditions: read-out: GI; outline: as §1
[22] = test system: HNO 97 cell line; assay: Induction of apoptosis in human HNO97 cells assessed as measuring fold increase in caspase-6 protein expression level by sandwiched immunoassay relative to control; assay type: functional; outline: as §2
[23] = test system: MCF7; assay: Anticancer activity against human MCF7 cells assessed as growth inhibition at 100 microg/mL by SRB assay relative to control; assay type: functional; conditions: read-out: GI; outline: as §1
[24] = Cytotoxicity against human HSF (VGS) cells assessed as growth inhibition at 100 microg/mL by SRB assay relative to control; assay type: toxicity, cell-based; conditions: at 100 µg/mL, read-out: GI
[25] = test system: SK-BR-3; assay: Anticancer activity against human SK-BR-3 cells assessed as growth inhibition at 100 microg/mL by SRB assay relative to control; assay type: functional; conditions: read-out: GI; outline: as §1
[26] = test system: HNO 97 cell line; assay: Anticancer activity against human HNO97 cells assessed as growth inhibition at 100 microg/mL by SRB assay relative to control; assay type: functional; conditions: read-out: GI; outline: as §1

Sequence of Poly [ADP-ribose] polymerase 1 (P09874 whole entry): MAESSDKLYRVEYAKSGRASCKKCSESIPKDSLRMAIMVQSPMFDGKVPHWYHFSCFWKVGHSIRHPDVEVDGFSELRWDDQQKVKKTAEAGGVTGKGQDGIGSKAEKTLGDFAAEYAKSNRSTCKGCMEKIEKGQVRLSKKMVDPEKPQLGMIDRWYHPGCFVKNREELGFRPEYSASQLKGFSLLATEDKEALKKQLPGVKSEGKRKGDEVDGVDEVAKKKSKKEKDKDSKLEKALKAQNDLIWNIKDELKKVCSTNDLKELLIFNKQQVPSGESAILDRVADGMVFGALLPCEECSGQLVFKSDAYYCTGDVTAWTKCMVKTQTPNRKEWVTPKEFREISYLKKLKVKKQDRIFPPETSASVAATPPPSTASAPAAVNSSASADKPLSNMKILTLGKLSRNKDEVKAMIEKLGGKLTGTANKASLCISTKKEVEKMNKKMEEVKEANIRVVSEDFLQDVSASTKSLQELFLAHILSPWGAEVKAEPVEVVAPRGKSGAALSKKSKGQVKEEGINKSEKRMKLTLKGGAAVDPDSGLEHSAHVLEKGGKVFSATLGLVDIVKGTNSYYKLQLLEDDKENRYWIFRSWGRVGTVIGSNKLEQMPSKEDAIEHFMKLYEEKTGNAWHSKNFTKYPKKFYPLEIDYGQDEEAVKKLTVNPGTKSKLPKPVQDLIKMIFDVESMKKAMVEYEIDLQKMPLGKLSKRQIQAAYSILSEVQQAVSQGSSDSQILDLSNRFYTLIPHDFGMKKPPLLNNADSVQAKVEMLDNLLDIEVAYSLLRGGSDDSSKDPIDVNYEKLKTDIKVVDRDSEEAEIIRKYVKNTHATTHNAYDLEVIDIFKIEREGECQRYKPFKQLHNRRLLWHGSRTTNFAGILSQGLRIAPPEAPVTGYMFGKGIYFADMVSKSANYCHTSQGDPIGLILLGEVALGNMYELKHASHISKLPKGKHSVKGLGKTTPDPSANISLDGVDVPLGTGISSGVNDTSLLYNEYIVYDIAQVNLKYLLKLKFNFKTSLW

SMILES | inhibition of growth at 100 µg/mL [1] [%] | fold change (FC) [2] | inhibition of growth at 100 µg/mL [3] [%] | fold change (FC) [5] | inhibition of growth at 100 µg/mL [6] [%] | fold change (FC) [7] | Activity [8] | inhibition of growth at 100 µg/mL [9] [%] | fold change (FC) [10] | inhibition of growth at 100 µg/mL [11] [%] | fold change (FC) [14] | inhibition of growth at 100 µg/mL [15] [%] | IC50 [16] [µM] | inhibition of growth at 100 µg/mL [18] [%] | IC50 [20] [µM] | inhibition of growth at 100 µg/mL [21] [%] | inhibition of growth at 100 µg/mL [23] [%] | inhibition at 100 microg/mL [24] [%] | inhibition of growth at 100 µg/mL [25] [%] | inhibition of growth at 100 µg/mL [26] [%] | also measured
Nc1ccc(C(=O)/C=C/c2ccc(Oc3ccc(Cl)nn3)cc2)cc1 | 73.9 | 0.59 | 56.1 | 0.54 | 82.3 | 7.55 | Active | 86.7 | 3.9 | 61.3 | 14.9 | 95 | 11.4 | 66.5 | 12.2 | 66.9 | 67.9 | 68.1 | 77.5 | 89.1 | Activity [4]: 83.28%; Activity [12]: 1.05%; Activity [13]: 15.66%; inhibition [17]: Active; IC50 [19]: 27 µM; fold change (FC) [22]: 9.76
CC(=O)Nc1cccc(C(=O)/C=C/c2ccc(Oc3ccc(Cl)nn3)cc2)c1 | 70.8 | 0.65 | 73 | 0.43 | 73.9 | 9.44 | Active | 66.3 | 7.01 | 69.6 | 18.26 | 91.1 | 30.1 | 71.5 | 13 | 77.8 | 68.7 | 70 | 55.5 | 83.7 | inhibition [17]: Active; fold change (FC) [22]: 10.49
CC(=O)Nc1ccc(C(=O)/C=C/c2ccc(Oc3ccc(Cl)nn3)cc2)cc1 | 77.5 | – | 71.7 | – | 62.9 | – | Active | 86.5 | – | 63.3 | – | 89.7 | 81.5 | 69.3 | 21.6 | 54.5 | 75 | 70.2 | 71.3 | 85.5 | inhibition [17]: Active; IC50 [19]: 30.6 µM
O=C(/C=C/c1ccc(Oc2ccc(Cl)nn2)cc1)c1ccc(OCc2ccc(Cl)cc2Cl)cc1 | 67.8 | 0.66 | 70.5 | 0.5 | 55 | 8.7 | Active | 81.6 | 5.75 | 52.4 | 11.54 | 84.2 | 21.5 | 65 | 11.1 | 75.1 | 54.4 | 50.7 | 60.9 | 83.3 | Activity [4]: 66.3%; Activity [12]: 8.57%; Activity [13]: 25.13%; IC50 [19]: 60.6 µM; fold change (FC) [22]: 9.79
